Laboratory results taken from ChEMBL document CHEMBL1250442, “Inhibiting gene expression at transcription start sites in chromosomal DNA with antigene RNAs” (Nat Chem Biol, 2005).
The source made the active and inactive calls. The calls are words filed in the database; no cut-off is given here.

Legend:
T47D [1] = assay: Inhibition of PR-A gene expression in human T47D cells at 25 nM by syber green assay in presence of 10 nM estradiol; format: functional, cell-based
T47D [2] = assay: Inhibition of PR-A mRNA gene expression in human T47D cells at 100 nM by syber green assay; format: functional
Outline: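 T47D cells plated at 80,000/well without antibiotics two days before Oligofectamine transfection with agRNA duplex (25 or 100 nM final); medium changed at 24 h, harvest day 5 unless stated otherwise. TRIzol total RNA; PR mRNA by real-time PCR with SYBR Green: 50 °C 2 min, 95 °C 10 min, 40 cycles 95 °C 15 s/60 °C 1 min.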

T47D [3] = assay: Inhibition of major vault protein expression in human T47D cells at 100 nM by syber green assay; format: functional, cell-based
T47D [4] = assay: Inhibition of PR-B mRNA gene expression in human T47D cells at 100 nM by syber green assay; format: functional
Outline: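 T47D cells in RPMI-1640 with 10% FBS, NEAA, insulin, 37 °C, 5% CO2. Plated two days before transfection without antibiotics. Oligofectamine-mediated duplex RNA transfection at 100 nM final, medium changed at 24 h, harvest five days post-transfection. Total RNA extracted with TRIzol. hPR mRNA quantified by SYBR Green qPCR: 50 °C 2 min, 95 °C 10 min, then 40 cycles of 95 °C 15 s / 60 °C 1 min.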

T47D [5] = assay: Inhibition of PR-B gene expression in human T47D cells at 25 nM by syber green assay in presence of 10 nM estradiol; format: functional, cell-based
T47D [6] = assay: Cytotoxicity against human T47D cells assessed as effect on cellular morphology; format: cell-based

SMILES | inhibition (T47D [1]) | inhibition at 0.1 µM (T47D [2]) [%] | inhibition (T47D [3]) | inhibition at 0.1 µM (T47D [4]) [%] | inhibition (T47D [5]) | Activity (T47D [6])
Cc1cn(CC(=O)N(CCNC(=O)CN(CCNC(=O)CN(CCNC(=O)CN(CCNC(=O)CN(CCNC(=O)CN(CCNC(=O)CN(CCNC(=O)CN(CCNC(=O)CN(CCNC(=O)CN(CCNC(=O)CN(CCNC(=O)CN(CCNC(=O)CN(CCNC(=O)CN(CCNC(=O)CN(CCNC(=O)CN(CCNC(=O)CN(CCNC(=O)CN(CCNC(=O)CN(CCNC(=O)CN(CCNC(=O)CN)C(=O)Cn2cnc3c(N)ncnc32)C(=O)Cn2cnc3c(=O)[nH]c(N)nc32)C(=O)Cn2cnc3c(=O)[nH]c(N)nc32)C(=O)Cn2ccc(N)nc2=O)C(=O)Cn2cnc3c(N)ncnc32)C(=O)Cn2cnc3c(=O)[nH]c(N)nc32)C(=O)Cn2cnc3c(=O)[nH]c(N)nc32)C(=O)Cn2cnc3c(=O)[nH]c(N)nc32)C(=O)Cn2ccc(=O)[nH]c2=O)C(=O)Cn2cnc3c(=O)[nH]c(N)nc32)C(=O)Cn2cnc3c(N)ncnc32)C(=O)Cn2cnc3c(=O)[nH]c(N)nc32)C(=O)Cn2cnc3c(N)ncnc32)C(=O)Cn2cnc3c(=O)[nH]c(N)nc32)C(=O)Cn2ccc(=O)[nH]c2=O)C(=O)Cn2ccc(=O)[nH]c2=O)C(=O)Cn2ccc(N)nc2=O)C(=O)Cn2ccc(N)nc2=O)C(=O)Cn2ccc(N)nc2=O)CC(=O)NCCN(CC(=O)NCC(=O)O)C(=O)Cn2cc(C)c(=O)[nH]c2=O)c(=O)[nH]c1=O | Active | 81 | Active | 81 | Active | 
Cc1cn(CC(=O)N(CCNC(=O)CN(CCNC(=O)CN(CCNC(=O)CN(CCNC(=O)CN(CCNC(=O)CN(CCNC(=O)CN(CCNC(=O)CN(CCNC(=O)CN(CCNC(=O)CN(CCNC(=O)CN(CCNC(=O)CN(CCNC(=O)CN(CCNC(=O)CN(CCNC(=O)CN(CCNC(=O)CN(CCNC(=O)CN(CCNC(=O)CN(CCNC(=O)CN(CCNC(=O)CN(CCNC(=O)CN)C(=O)Cn2cnc3c(=O)[nH]c(N)nc32)C(=O)Cn2cnc3c(=O)[nH]c(N)nc32)C(=O)Cn2cnc3c(=O)[nH]c(N)nc32)C(=O)Cn2ccc(=O)[nH]c2=O)C(=O)Cn2cnc3c(=O)[nH]c(N)nc32)C(=O)Cn2cnc3c(N)ncnc32)C(=O)Cn2cnc3c(=O)[nH]c(N)nc32)C(=O)Cn2cnc3c(N)ncnc32)C(=O)Cn2cnc3c(=O)[nH]c(N)nc32)C(=O)Cn2ccc(=O)[nH]c2=O)C(=O)Cn2ccc(=O)[nH]c2=O)C(=O)Cn2ccc(N)nc2=O)C(=O)Cn2ccc(N)nc2=O)C(=O)Cn2ccc(N)nc2=O)C(=O)Cn2ccc(N)nc2=O)C(=O)Cn2cnc3c(N)ncnc32)C(=O)Cn2ccc(=O)[nH]c2=O)C(=O)Cn2ccc(N)nc2=O)C(=O)Cn2ccc(=O)[nH]c2=O)CC(=O)NCCN(CC(=O)NCC(=O)O)C(=O)Cn2cc(C)c(=O)[nH]c2=O)c(=O)[nH]c1=O | Active | 91 | Active | 91 | Active | 
Cc1cn([C@H]2C[C@H](OP(=O)(O)OC[C@H]3O[C@@H](n4cc(C)c(=O)[nH]c4=O)C[C@@H]3O)[C@@H](COP(=O)(O)O[C@H]3[C@@H](O)[C@H](n4ccc(N)nc4=O)O[C@@H]3COP(=O)(O)O[C@H]3[C@@H](O)[C@H](n4ccc(N)nc4=O)O[C@@H]3COP(=O)(O)O[C@H]3[C@@H](O)[C@H](n4cnc5c(N)ncnc54)O[C@@H]3COP(=O)(O)O[C@H]3[C@@H](O)[C@H](n4ccc(N)nc4=O)O[C@@H]3COP(=O)(O)O[C@H]3[C@@H](O)[C@H](n4cnc5c(N)ncnc54)O[C@@H]3COP(=O)(O)O[C@H]3[C@@H](O)[C@H](n4ccc(N)nc4=O)O[C@@H]3COP(=O)(O)O[C@H]3[C@@H](O)[C@H](n4ccc(N)nc4=O)O[C@@H]3COP(=O)(O)O[C@H]3[C@@H](O)[C@H](n4ccc(=O)[nH]c4=O)O[C@@H]3COP(=O)(O)O[C@H]3[C@@H](O)[C@H](n4cnc5c(=O)[nH]c(N)nc54)O[C@@H]3COP(=O)(O)O[C@H]3[C@@H](O)[C@H](n4cnc5c(N)ncnc54)O[C@@H]3COP(=O)(O)O[C@H]3[C@@H](O)[C@H](n4ccc(N)nc4=O)O[C@@H]3COP(=O)(O)O[C@H]3[C@@H](O)[C@H](n4ccc(N)nc4=O)O[C@@H]3COP(=O)(O)O[C@H]3[C@@H](O)[C@H](n4cnc5c(=O)[nH]c(N)nc54)O[C@@H]3COP(=O)(O)O[C@H]3[C@@H](O)[C@H](n4ccc(N)nc4=O)O[C@@H]3COP(=O)(O)O[C@H]3[C@@H](O)[C@H](n4ccc(=O)[nH]c4=O)O[C@@H]3COP(=O)(O)O[C@H]3[C@@H](O)[C@H](n4ccc(N)nc4=O)O[C@@H]3COP(=O)(O)O[C@H]3[C@@H](O)[C@H](n4ccc(=O)[nH]c4=O)O[C@@H]3COP(=O)(O)O[C@H]3[C@@H](O)[C@H](n4ccc(N)nc4=O)O[C@@H]3COP(=O)(O)O[C@H]3[C@@H](O)[C@H](n4ccc(=O)[nH]c4=O)O[C@@H]3CO)O2)c(=O)[nH]c1=O |  | < 20 |  | < 20 |  | Non-toxic
